Measurements from ChEMBL document CHEMBL4190334, “Evaluation of Oxetan-3-ol, Thietan-3-ol, and Derivatives Thereof as Bioisosteres of the Carboxylic Acid Functional Group” (ACS Med Chem Lett, 2017).

Assays:
Cyclooxygenase = target: T1, Cyclooxygenase (Rattus norvegicus, UniProt P35355+Q63921); test: Inhibition of COX in RBL1 cells assessed as reduction in PGE2/D2 production using A23187-induced arachidonic acid as substrate preincubated for 2 hrs followed by A23187 addition measured after 15 mins by LC-MS/MS analysis; type: cell-based
T1 sequence (P35355 whole entry): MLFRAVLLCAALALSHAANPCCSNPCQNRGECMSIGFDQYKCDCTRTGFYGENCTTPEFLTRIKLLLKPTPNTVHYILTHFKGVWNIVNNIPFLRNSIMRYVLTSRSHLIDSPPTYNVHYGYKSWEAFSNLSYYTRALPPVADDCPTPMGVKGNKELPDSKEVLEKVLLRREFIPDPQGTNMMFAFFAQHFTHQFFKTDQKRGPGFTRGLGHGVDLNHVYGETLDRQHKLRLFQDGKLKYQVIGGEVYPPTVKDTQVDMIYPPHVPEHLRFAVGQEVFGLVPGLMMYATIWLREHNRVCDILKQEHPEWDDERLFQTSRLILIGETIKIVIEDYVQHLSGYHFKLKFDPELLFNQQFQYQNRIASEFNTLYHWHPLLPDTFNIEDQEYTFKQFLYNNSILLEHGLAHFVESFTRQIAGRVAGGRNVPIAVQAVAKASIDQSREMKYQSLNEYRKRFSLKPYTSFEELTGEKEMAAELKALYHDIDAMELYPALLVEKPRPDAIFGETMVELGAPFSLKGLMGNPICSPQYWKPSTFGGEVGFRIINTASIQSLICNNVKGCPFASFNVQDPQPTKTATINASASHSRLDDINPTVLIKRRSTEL
T1 sequence (Q63921 whole entry): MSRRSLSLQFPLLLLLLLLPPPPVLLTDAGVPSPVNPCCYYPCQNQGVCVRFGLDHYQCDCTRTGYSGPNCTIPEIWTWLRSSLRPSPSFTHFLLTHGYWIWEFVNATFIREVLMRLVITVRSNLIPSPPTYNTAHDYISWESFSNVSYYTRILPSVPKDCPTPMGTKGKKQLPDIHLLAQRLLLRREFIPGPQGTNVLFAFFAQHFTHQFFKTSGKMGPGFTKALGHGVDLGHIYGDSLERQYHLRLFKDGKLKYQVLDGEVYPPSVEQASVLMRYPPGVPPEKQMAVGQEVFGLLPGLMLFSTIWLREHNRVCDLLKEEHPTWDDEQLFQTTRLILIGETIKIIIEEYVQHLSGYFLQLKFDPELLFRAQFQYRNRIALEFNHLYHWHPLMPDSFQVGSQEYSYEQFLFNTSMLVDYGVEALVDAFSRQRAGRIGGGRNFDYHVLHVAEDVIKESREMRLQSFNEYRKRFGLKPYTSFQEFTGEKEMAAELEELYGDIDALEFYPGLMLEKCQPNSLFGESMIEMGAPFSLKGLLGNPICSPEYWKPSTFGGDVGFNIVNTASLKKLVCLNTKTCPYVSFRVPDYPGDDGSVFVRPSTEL

[1] = target: T2, Polyunsaturated fatty acid 5-lipoxygenase (Rattus norvegicus, UniProt P12527); test: Inhibition of 5-LOX in RBL1 cells assessed as reduction in LTB4 production using A23187-induced arachidonic acid as substrate preincubated for 2 hrs followed by A23187 addition measured after 15 mins by LC-MS/MS analysis; type: cell-based
T2 sequence (P12527 whole entry): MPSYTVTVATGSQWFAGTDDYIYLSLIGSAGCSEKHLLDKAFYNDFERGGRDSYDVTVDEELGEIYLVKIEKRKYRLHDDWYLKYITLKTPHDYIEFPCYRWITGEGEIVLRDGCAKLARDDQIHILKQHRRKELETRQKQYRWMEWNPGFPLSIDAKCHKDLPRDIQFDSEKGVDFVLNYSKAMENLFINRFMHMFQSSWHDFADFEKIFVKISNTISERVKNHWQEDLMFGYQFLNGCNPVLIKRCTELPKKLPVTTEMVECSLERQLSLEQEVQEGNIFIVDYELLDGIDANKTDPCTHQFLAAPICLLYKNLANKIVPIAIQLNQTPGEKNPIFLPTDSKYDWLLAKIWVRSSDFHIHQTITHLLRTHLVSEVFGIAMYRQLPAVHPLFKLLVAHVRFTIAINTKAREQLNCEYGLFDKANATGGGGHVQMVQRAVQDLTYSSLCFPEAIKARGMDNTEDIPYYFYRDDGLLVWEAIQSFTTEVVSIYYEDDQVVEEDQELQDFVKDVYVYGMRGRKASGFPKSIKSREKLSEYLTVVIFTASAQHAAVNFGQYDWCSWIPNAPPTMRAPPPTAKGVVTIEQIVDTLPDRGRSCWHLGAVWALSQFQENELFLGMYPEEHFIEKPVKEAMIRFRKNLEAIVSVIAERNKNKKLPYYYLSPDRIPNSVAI
Outline: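 RBL-1 cells incubated 2 h with test compound at several concentrations, then A23187 (12 μM) added for 15 min to trigger arachidonic acid release; LTB4 in culture supernatant quantified by LC–MS/MS. Triplicate samples per concentration; IC50 with 95% confidence interval from sigmoidal curve fit.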

[2] = n-Octanol-aqueous buffer distribution coefficient, log D of the compound at pH 7.4 by LC-MS method; type: physicochemical
[3] = Effective permeability of the compound by PAMPA; type: ADME; conditions: read-out: Peff
Outline: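 PAMPA run externally; effective permeability reported together with membrane retention and log apparent permeability coefficient.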

[4] = Effective permeability of the compound assessed as membrane retention by PAMPA relative to control; type: ADME
[5] = Dissociation constant, pKa of the compound by capillary electrophoresis method; type: physicochemical

| IC50 (Cyclooxygenase) [µM] | IC50 [1] [µM] | Structure (SMILES) | logD [2] | Papp [3] [nm/s] | R% [4] [%] | pKa [5] |
| --- | --- | --- | --- | --- | --- | --- |
| > 100 | 7.6 | CC(C)Cc1ccc(C(C)C2(O)CSC2)cc1 (centres undefined) |  |  |  |  |
| 34.1 | 8.4 | CC(C)Cc1ccc(C(C)C2(O)COC2)cc1 (centres undefined) |  |  |  |  |
| 17.4 | 11.7 | CC(C)Cc1ccc(C(C)C2(O)C[S+]([O-])C2)cc1 (centres undefined) |  |  |  |  |
| 14.6 | 20.2 | CC(C)Cc1ccc(C(C)C2(O)CS(=O)(=O)C2)cc1 (centres undefined) |  |  |  |  |
| 28.1 | > 100 | CC(C)Cc1ccc(C2CC(O)=CC2=O)cc1 (centres undefined) |  |  |  |  |

More lines, now with the values behind:

| Structure (SMILES) | IC50 (Cyclooxygenase) [µM] | IC50 [1] [µM] | logD [2] | Papp [3] [nm/s] | R% [4] [%] | pKa [5] |
| --- | --- | --- | --- | --- | --- | --- |
| OC1(CCc2ccccc2)CSC1 |  |  | 2.99 | 132 | 11.4 | > 12 |
| [O-][S+]1CC(O)(CCc2ccccc2)C1 (centres undefined) |  |  | 1.22 | 62.3 | 10 | > 12 |
| CC(C)Cc1ccc(C(C)c2nnn[nH]2)cc1 (centres undefined) | 31.8 | > 100 |  |  |  |  |
| O=S1(=O)CC(O)(CCc2ccccc2)C1 |  |  | 1.24 | 122 | 10.7 | 9.31 |
| OC1(CCc2ccccc2)COC1 |  |  | 2.07 | 82.7 | -11.9 | > 12 |
| CC(C)Cc1ccc(C(C)C(=O)O)cc1 (centres undefined) [IBUPROFEN] |  | > 100 |  |  |  |  |
